# Source: PubChem BioAssay
# In the library only some 1% were active in any assay of this set; here they are far more common.
# Neddylation inh = inhibitors of cullin neddylation, primary screen, biochemical, TR-FRET, uHTS, NAE and Ubc12; NEDD8-conjugating enzyme Ubc12 (Homo sapiens) + NEDD8-activating enzyme E1 regulatory …; inhibition, % at 25 µM; 360,000 tested, 0.58% active; in the data active = inhibition above about 36%
# PKA-R1A act = activators of PKA-R1A holoenzyme, primary screen, biochemical, fluorescence polarization, Cy5-IP20, bovine R1A, mouse PKAc. activation, % at 11.4 µM. 340,000 tested, 0.083% active. PKA-R1A dissociation; scaled: DMSO 0%, 113 µM cGMP 100%;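 active = percent activation above the mean of all tested compounds plus 3 SD, cut at about 19% in these data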;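 also: higher means more PKAc released from R1A so a rise in polarization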
# Tn7 DDE FP = inhibitors of Tn7 peptide binding to fibrin DD(E), primary screen, biochemical, fluorescence polarization, human fibrin, Tn7 probe. Fibrinogen beta chain (Homo sapiens), P02675. FP displacement of FITC-Tn7 peptide from fibrin DD(E); 0% = median of compound wells per plate. inhibition, % at 8.3 µM. 370,000 tested, 0.13% active;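 active = inhibition above the mean of compounds falling within the control limits plus 3 SD of them, cut at about 14% in these data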
#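 Measure: % inhibition scaled between sample-field median and high-control FP; Test system: human fibrin DD(E); Quantity: 2 µM final DD(E) protein; Doses: one dose, 8.3 µM nominal; Schedule: compound with protein 10 min, then 3 h after probe, room temperature; Detection: fluorescence polarization; Medium: Tris buffer with calcium and detergent, pH 7.8.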
# PKA-R2B act = activators of PKA-R2B holoenzyme, primary screen, biochemical, fluorescence polarization, Cy5-IP20, human; cAMP-dependent protein kinase catalytic subunit beta (Homo sapiens) + cAMP-dependent …; PKA-R2B holoenzyme dissociation; R2B truncated from residue 108, S112A mutant; 0% DMSO only, 100% 113 µM cGMP; activation, % at 11.4 µM; 340,000 tested, 0.079% active; AID 504700, 2011;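 active = activation above a cutoff set at the mean over all compounds plus 3 SD, cut at about 18% in these data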;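 also: higher means more holoenzyme dissociation and a rise in polarization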
# Target sequence (P31323 whole entry, looked up, other chains not shown, the tested form may be a part): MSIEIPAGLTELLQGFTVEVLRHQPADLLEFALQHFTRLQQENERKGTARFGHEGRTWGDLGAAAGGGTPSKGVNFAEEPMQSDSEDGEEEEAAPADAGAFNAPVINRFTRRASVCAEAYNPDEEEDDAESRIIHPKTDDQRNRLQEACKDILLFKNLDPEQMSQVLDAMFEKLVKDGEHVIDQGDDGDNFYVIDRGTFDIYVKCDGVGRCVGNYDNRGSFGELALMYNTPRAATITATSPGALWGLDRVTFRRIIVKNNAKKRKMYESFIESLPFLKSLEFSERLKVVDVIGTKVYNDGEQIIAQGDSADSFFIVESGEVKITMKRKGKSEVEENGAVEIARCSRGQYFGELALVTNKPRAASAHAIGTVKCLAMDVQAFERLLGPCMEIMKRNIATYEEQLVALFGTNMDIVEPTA
# DDE Tn6 FP inh = inhibitors of Tn6 peptide binding to fibrin DD(E), primary screen, biochemical, fluorescence polarization, human fibrin, Tn6 probe; 370,000 tested, 0.21% active; Fibrinogen beta chain (Homo sapiens), P02675; Fibrin DD(E) TRITC-Tn6 fluorescence polarization displacement; inhibition, % at 8.3 µM;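 active = inhibition above a per-campaign cutoff: mean of compounds within control limits plus 3 SD, cut at about 15% in these data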
# Neddyl conf = blockade of NEDD8 conjugation to cullin – biochemical, TR-FRET, single concentration, confirmation; shares compounds with Neddylation inh; TR-FRET cullin neddylation biochemical assay; calls only at 25 µM; 1,800 tested, 13% active; AID 652217, 2013; in the data active = inhibition above about 40%;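 also: neddylation substrate is the cullin 1 ring ligase complex with SKP2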
# A number is an active result; n = inactive; x = no result shown; + = active, no number.
SMILES,Neddylation inh,PKA-R1A act,Tn7 DDE FP,PKA-R2B act,DDE Tn6 FP inh,Neddyl conf
Cc1ccc2nc(C)cc(C(=O)OCC(=O)Nc3cccnc3Cl)c2c1,44,n,n,n,n,n
Cc1cccn2c(=O)c(C=Nc3ccc(Cl)cc3)c(NCCO)nc12,n,n,n,n,n,x
CC(=O)OC[C@H]1O[C@H](C#Cc2ccc(C(C)(C)C)cc2)C=C[C@H]1OC(=O)Nc1ccccc1,x,x,n,x,n,x
CCCC(C(=O)Nc1ccc2c(C)cc(=O)oc2c1)c1ccccc1 (stereo unspecified),41.7,n,n,n,n,n
Cc1cc(C)cc(Oc2nc3ccccn3c(=O)c2/C=C(\C#N)C(=O)NC2CCS(=O)(=O)C2)c1 (stereo unspecified),48,x,n,x,n,n
Nn1c(SCC(=O)NC2CCCCC2)nnc1-c1n[nH]c2c1CCC2,x,x,n,x,n,x
CCOc1ccc2[nH]c(=O)c(CN(CCO)C(=O)CC)cc2c1,39.8,n,n,n,n,+
NC(=O)c1c(N)[nH]c(C(=O)c2ccccc2)c1-c1ccccc1C(F)(F)F,x,x,n,x,n,x
O=C(N/N=C/c1ccc2cccnc2c1)c1nc2ccccc2c(=O)[nH]1,46.0,n,n,n,n,n
CCN(CC)c1ccc(/C=N\NC(N)=O)cc1,40.2,n,n,n,n,n
Nc1ccccc1-n1cccc1,41,x,n,x,n,n
CC(=O)Nc1nc(CC(C)C)cc(-c2ccccc2)c1C#N,n,n,n,n,n,x
Cc1ccc(S(=O)(=O)Nc2c(NC3CCCCC3)c3ccccc3oc2=O)cc1C,41,n,n,n,n,x
CC(=O)OCCc1c2ccccc2c(CCCN(C)C)c2ccccc12,35.8,n,n,n,n,x
COc1cc(/C=N/n2nnnc2N)cc(OC)c1OC,39,n,n,n,n,n
CC(C)n1ncc2c(C(=O)NCCc3ccc(S(N)(=O)=O)cc3)cc(C3CC3)nc21,64.3,n,n,n,n,x
Cc1csc(NC(=O)c2cc(-c3ccco3)nc3ccccc23)n1,n,n,n,n,n,x
COc1ccc(CC(=O)N/N=C\c2cc(Br)c(O)c(Br)c2)cc1,45,n,n,n,n,+
O=C(CSc1nnc(-c2ccccn2)n1-c1ccccc1)Nc1cccc2ccccc12,x,x,n,x,n,x
O=C(O)c1cccc(N2CCCC2)c1,39,n,n,n,n,x
CC(C)n1ncc2c(C(=O)NCCOc3ccccc3F)cc(C3CC3)nc21,43.6,n,n,n,n,n
COc1ccc(NC(=O)c2cc(-c3ccco3)nc3ccccc23)cn1,n,n,n,n,n,x
OC1CCN(c2c3c(nc4cc(-c5ccc(F)cc5)nn24)CCC3)CC1,45,n,n,n,n,n
Cn1c(CN2CCCCC2)nc2cc(NC(=O)c3ccccc3Cl)ccc21,n,n,n,n,n,x
CCn1c2ccccc2c2cc(NC(=O)COC(=O)c3ccc(F)cc3F)ccc21,x,x,n,x,n,x
SMILES,Neddylation inh,PKA-R1A act,Tn7 DDE FP,PKA-R2B act,DDE Tn6 FP inh,Neddyl conf
CCOc1ccccc1/C=C(\C#N)C(=O)NC1CC1,n,x,n,x,n,x
CN1CCN(C(=O)c2ccc3nc(-c4ccccc4)c(-c4ccccc4)nc3c2)CC1,55,n,n,n,n,x
Cc1ccc(C(=O)N/C(=C\c2ccc(-c3ccc(Br)cc3)o2)C(=O)NCCCN(C)C)cc1,50,n,n,n,n,x
CCCCN(C)C(=O)CSc1nnc(-c2cccnc2)n1C1CCCCC1,x,x,n,x,n,x
Cc1ccc(-c2cc(N)n3nc(-c4ccc(C)cc4)cc3n2)cc1,x,n,n,n,n,x
COc1cccc(/C=N/NC(=O)c2cc3c(OC)cccc3[nH]2)c1OC,43.0,n,n,n,n,n
CCOc1ccc2[nH]c(=O)c(CN(CCO)C(=O)c3ccc(Br)cc3)cc2c1,n,n,n,n,n,x
O=S(=O)([N-]c1nc2ccccc2nc1-n1cc[n+](Cc2ccccc2)c1)c1ccccc1,37.1,n,n,n,n,+
O=C(OC12CCCN(C1)/C(=C/c1cccc(Cl)c1)C2)C1CCCC1 (stereo unspecified),x,x,n,x,n,x
O=C(CSc1nnc(-c2ccco2)n1Cc1ccccc1)c1ccccc1,n,n,n,n,n,x
Cc1cccc(-n2ncc3c(NCc4ccccn4)ncnc32)c1,40.2,n,n,n,n,n
C[C@@H]1CN([C@H](C)CO)C(=O)c2cc(NC(=O)Nc3ccc(C(F)(F)F)cc3)ccc2O[C@H]1CN(C)S(=O)(=O)c1ccc(Cl)cc1,n,n,n,n,44,x
Cc1cccn2c(=O)c(C=Nc3ccccc3)c(NCCO)nc12,45.8,n,n,n,n,n
CC(=O)N1CCN(c2ccc(Nc3ncnc4c3oc3ccccc34)cc2)CC1,n,n,n,n,n,x
CN(C)C(=O)c1ccc(NC(=O)c2cc(-c3ccco3)nc3ccccc23)cc1,53.5,n,n,n,n,x
COc1ccc(S[C@]2(C(=O)N3CCN(C(C)=O)CC3)CC(=O)N[C@@H]2c2ccc(OC)cc2)cc1,x,x,n,x,n,x
COC(=O)c1ccc2nc(-c3ccc(F)cc3)c(Cc3ccccc3OC)n2c1,53,x,n,x,n,n
CCn1c(CSc2nc3ccccc3[nH]2)nc2cc(C(=O)O)ccc21,47.7,n,n,n,n,x
OC[C@@H]1CN(Cc2ccc(Cl)cc2)C[C@H](n2cnc3c(Nc4ccccc4)ncnc32)O1,47,x,n,x,n,x
Cc1ccccc1C1CCC2(CC1)CCN(CC[C@@H](O)c1ccccc1)C2=O (stereo partly specified),x,x,n,x,n,x
CCOC(=O)C1(C(=O)OCC)N=C(c2ccccc2)C=C1c1ccccc1,x,x,n,x,n,x
Oc1ccc(Cl)cc1CNc1cnc2ccccc2c1,n,n,n,n,n,x
COC(=O)C1=C(C)N(Cc2ccc(Br)cc2)C(=S)NC1c1cccc(OC)c1 (stereo unspecified),x,x,n,x,n,x
COCCN(C(=O)COC(=O)c1cc(C)n(-c2ccccc2)c1C)c1c(N)n(Cc2ccccc2)c(=O)[nH]c1=O,n,n,n,n,n,x
